TCR CD3 inh: inhibitors of human TCR-CD3 interaction | inhibition, % at 9.4 µM | TAMRA-labeled TCR probe fluorescence, biochemical | hit rate 0.37% among 360,000; in the data active means inhibition above about 19%;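 further: recombinant mutant TCR 2C K166C tagged with TAMRA read by polarization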
SIAE primary: blocks human sialic acid acetylesterase; SIAE FP-Rh probe binding, fluorescence polarization; AID 1053197; hit rate 0.69% among 370,000; inhibition, % at 9.66 µM; Q9HAT2;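 active means inhibition above a cutoff: mean of compounds within the control limits plus 3 SD of those, cut at about 17% in these data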
HTRA1 inh: blocks human HTRA1 serine peptidase | inhibition, % at 5.96 µM | recombinant HTRA1, FP-rhodamine activity-based probe, fluorescence polarization | Q92743 | hit rate 0.5% among 340,000; in the data active means inhibition above about 36%
Target sequence (Q92743 whole entry, looked up): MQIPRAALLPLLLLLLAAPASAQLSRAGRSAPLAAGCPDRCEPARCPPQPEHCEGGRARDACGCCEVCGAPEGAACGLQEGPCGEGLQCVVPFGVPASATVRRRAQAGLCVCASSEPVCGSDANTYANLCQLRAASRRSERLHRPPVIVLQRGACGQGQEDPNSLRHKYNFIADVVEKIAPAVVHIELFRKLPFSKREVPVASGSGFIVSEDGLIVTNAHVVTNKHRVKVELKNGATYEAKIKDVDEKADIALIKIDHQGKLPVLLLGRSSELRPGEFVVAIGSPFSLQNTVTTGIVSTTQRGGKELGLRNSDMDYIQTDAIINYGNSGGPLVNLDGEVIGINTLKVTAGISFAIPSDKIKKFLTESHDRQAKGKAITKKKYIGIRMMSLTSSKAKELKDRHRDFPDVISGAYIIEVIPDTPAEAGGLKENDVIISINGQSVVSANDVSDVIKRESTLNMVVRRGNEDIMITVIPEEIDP
PRMT1 FP inh: inhibitors of human PRMT1; Q99873; recombinant PRMT1, activity-based probe fluorescence polarization; AID 652257; inhibition, % at 2.79 µM; hit rate 1.3% among 370,000;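 active means inhibition above about 21% made by adding two undisclosed values, limit read from the data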
ABHD4 inh: inhibits mouse alpha/beta hydrolase domain 4; Q8VD66; purified mABHD4, FP-Rh probe fluorescence polarization; inhibition, % at 8.92 µM; hit rate 0.54% among 370,000;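 active means inhibition exceeding the mean over every tested compound plus 3 SD, cut at about 30% in these data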
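Assay system: Wild-type mouse ABHD4 protein | Medium: HEPES pH 7.0 buffer, 150 mM NaCl, 0.01% Pluronic F-127 | Incubation: Enzyme–compound pre-incubation 45 min, then probe 60 min, both 25 °C | Technique: Fluorescence polarization with parallel and perpendicular emission, 525/598 nm | Evaluation: % inhibition of FP-Rh probe binding versus controls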
SIAE confirm: human SIAE inhibition, confirmation. shares compounds with SIAE primary. SIAE FP-Rh activity-based probe, fluorescence polarization. inhibition, % at 9.66 µM. hit rate 13% among 2,300. AID 1117263;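 active means mean inhibition of the replicates above the hit cutoff set in the primary screen, cut at about 17% in these data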;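 further: inhibitors lower polarization as more probe stays unbound to SIAE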
Large screens that a line does not name were inactive (follow-up assays come after a bar, where shown). Rows were chosen to be rich in hits. Some 2.5% of all compounds tested hit in one or more screens of this group.

O=C(NNC(=O)C1CC1c1ccccc1)c1cccc([N+](=O)[O-])c1 (stereo unspecified)	SIAE primary 18 | SIAE confirm inactive
Cc1ccc(C(=O)N/C(=C/c2ccc(Cl)cc2)C(=O)NCC2CCCO2)cc1 (stereo unspecified)	SIAE primary 29 | SIAE confirm inactive
O=C(Cn1cnc2c(cnn2-c2ccccc2)c1=O)c1ccc(Cl)cc1	SIAE primary 39 | SIAE confirm inactive
CS(=O)(=O)N(Cc1ccc(C(=O)NCCSCc2ccco2)cc1)c1ccccc1	SIAE primary 18 | SIAE confirm inactive
Cc1cccc(C(=O)NCC(=O)NC(C)CCc2ccccc2)c1 (stereo unspecified)	SIAE primary 20 | SIAE confirm inactive
CC(=O)Nc1ccc(S(=O)(=O)N2CCCC3CCCCC32)cc1 (stereo unspecified)	SIAE primary 22 | SIAE confirm inactive
CCc1cc(=O)n2[nH]c(-c3ccccc3)c(-c3ccccc3)c2n1	none
c1ccc2cc(OCCCn3ccnc3)ccc2c1	none
CCOc1ccc(CC(=O)C2=C(N3CCOCC3)CC(C)(C)CC2=O)cc1OCC	none
CCc1ccccc1NCC(=O)Nc1ccc(Cl)c(C(F)(F)F)c1	SIAE primary 27 | SIAE confirm inactive
COc1ccc(Nc2ncnc3sc(-c4ccccc4)cc23)cc1	SIAE primary 33 | SIAE confirm inactive
O=C(c1ccc(Cl)cc1)N1CCC2CC1c1cc(-c3ccccc3)ccc12 (stereo unspecified)	SIAE primary 21 | SIAE confirm inactive
CC(C)Nc1nc(NCCOc2ccccc2Cl)c2sc(-c3ccccc3)cc2n1	SIAE primary 19 (no result: HTRA1 inh) | SIAE confirm 20
COc1ccc(N2C[C@H](CSC)[C@@H](CC(=O)Nc3ccccc3)C2=O)cc1	none
Fc1ccc(Nc2nnc(C(F)(F)F)s2)cc1Cl	none
CCOc1ccc(CCNC(=O)c2cc(-c3ccccc3)c(N3CCOCC3)s2)cc1OC	none (no result: TCR CD3 inh, HTRA1 inh)
CCC(=O)NC(c1ccc(OC)cc1)c1c(O)ccc2ccccc12 (stereo unspecified)	none
O=c1c(Cc2c(F)cccc2Cl)c(O)ccn1CCc1c[nH]c2ccccc12	SIAE primary 23 | SIAE confirm inactive
CCOC(=O)c1c(C)[nH]sc1=S	none
CC(C)(C)C(=O)N1CCN(c2nc3ccc(Cl)cc3s2)CC1	SIAE primary 18 | SIAE confirm inactive
O=[N+]([O-])c1ccc(N/N=C/c2cccc(O)c2)cc1	SIAE primary 20 | SIAE confirm inactive
COCCCNC(=O)c1ccc2sc([C@@H]3O[C@H](CO)[C@H](O)[C@H](O)[C@H]3O)nc2c1	none (no result: HTRA1 inh)
O=[N+]([O-])c1ccccc1S(=O)(=O)N1CCN(Cc2cc3c(cc2O)OCO3)CC1	none
Cc1noc(C(=O)Nc2cccnc2)c1Cl	SIAE primary 17 | SIAE confirm inactive
Cc1ccc(NC(=O)C2C3C=CC(O3)C2C(=O)O)cc1C (stereo unspecified)	none
CCCCNc1c(-c2cccc(-c3cc(C(C)=O)cs3)c2)nc2ccc(C)cn12	none
CCC1Oc2ccccc2N(CC(=O)N2CCOCC2)C1=O (stereo unspecified)	none
COC(=O)[C@H]1C[C@]2(C(/C=C(\C)CCC=C(C)C)S(=O)(=O)c3ccccc3)c3ccccc3N[C@H]2N1 (stereo partly specified)	none (no result: TCR CD3 inh, HTRA1 inh)
S=c1[nH]nc(Cn2c(-c3ccccn3)nc3ccccc32)n1-c1ccc2c(c1)OCCO2	SIAE primary 19 | SIAE confirm inactive
CC1(C)CC(=O)C(C=NCC(N)=O)=C(O)C1	SIAE primary 18 | SIAE confirm inactive
COc1cc(C(=O)NCCC2=CCCCC2)ccc1OC1CCN(C(C)=O)CC1	SIAE primary 19 | SIAE confirm inactive
C[C@@H]1CN([C@H](C)CO)C(=O)c2cc(Br)cnc2O[C@H]1CN(C)Cc1ccccc1F	none (no result: HTRA1 inh)
Cc1ccc(-c2nc3c(Cl)cc(C(F)(F)F)cn3c2Cc2ccccc2C(F)(F)F)cc1	none (no result: HTRA1 inh)
Cc1ccc(NC(=O)CC2SC(=O)N(c3ccccc3)C2=O)cc1 (stereo unspecified)	none
COc1ccccc1C(=O)CN1C(=O)NC2(CCc3ccccc32)C1=O (stereo unspecified)	none
COc1ccc(C(=O)N2CCCCCC2)cc1S(=O)(=O)N1CCOCC1	none
COc1ccc(N2CC(=O)N(c3ccc(OC)c(OC)c3)CC2=O)cc1OC	SIAE primary 19 | SIAE confirm inactive

Screens (PubChem)
